Measured values as given in ChEMBL document CHEMBL4270642, “Boronic ester-linked macrocyclic lipopeptides as serine protease inhibitors targeting Escherichia coli type I signal peptidase” (Eur J Med Chem, 2018).
Values after ≈ are worked out from the molar mass of the structure shown. Square brackets hold non-standard residues; d marks the D form. Peptide text beside a SMILES is read from it. * marks the point of attachment. Benzoyl(4-(4-hexylphenyl)) = CCCCCCc1ccc(-c2ccc(C(=O)*)cc2)cc1; boroAla = C[C@H](N*)B(O)O; Orn = NCCC[C@H](N)C(=O)O

What was measured:
[1] = molecular target: Signal peptidase I (Escherichia coli K-12) (UniProt P00803); experiment: Inhibition of Escherichia coli type 1 signal peptidase lepB assessed as residual activity at 5 uM preincubated for 10 mins followed by Dabcyl-VGGTATAYGAFSRPGLE-(EDANS)-OH substrate addition measured after 2 hrs by FRET based assay (reference value: 100%)
In short: (§1)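 EcLepB (about 50 nM estimated) preincubated 10 min with compound. Reaction started with Dabcyl/EDANS FRET peptide at 8 µM final (Km 20 µM). Fluorescence followed continuously at 535 nm, 22 °C, for 2 h. Cleavage rates plotted against inhibitor concentration; IC50 from non-linear regression of sigmoidal dose-response curves.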

HepG2 = experiment: Cytotoxicity against human HepG2 cells after 72 hrs by FMSA; format: cell-based; conditions: HepG2, 72 h
In short: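 HepG2 (ATCC) grown in EMEM with 10% FBS, pen/strep, 2 mM L-glutamine, used up to 20 passages. Seeded at 1000 cells/well, cultured overnight, then dosed acoustically from DMSO stocks. Eight two-fold dilutions in duplicate from top 64 or 32 µM; 72 h at 37 °C, 5% CO2. Fluorescein diacetate hydrolysis read at ex 485/em 530 nm; IC50 by non-linear regression.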

[2] = molecular target: Signal peptidase I (Escherichia coli K-12) (UniProt P00803); experiment: Inhibition of Escherichia coli type 1 signal peptidase lepB assessed as residual activity at 0.0098 uM preincubated for 10 mins followed by Dabcyl-VGGTATAYGAFSRPGLE-(EDANS)-OH substrate addition measured after 2 hrs by FRET based assay (reference value: 100%); in short: as §1
Escherichia coli [3] = experiment: Antibacterial activity against Escherichia coli ATCC 25922 after 16 to 20 hrs by broth microdilution method; format: functional
In short: (§2)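 Broth microdilution in cation-adjusted Mueller-Hinton II per EUCAST/CLSI; two-fold compound series 64 down to 0.25 µg/mL final. Inoculum from fresh colonies (non-selective agar, 18-24 h, 35 ± 2 °C), adjusted to 0.5 McFarland, diluted to about 5 × 10^5 CFU/mL final. Static incubation 16-20 h at 35 ± 2 °C; MIC read visually as complete growth inhibition against medium-only wells.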

[4] = molecular target: Signal peptidase I (Escherichia coli K-12) (UniProt P00803); experiment: Inhibition of Escherichia coli type 1 signal peptidase lepB assessed as residual activity at 2.5 uM preincubated for 10 mins followed by Dabcyl-VGGTATAYGAFSRPGLE-(EDANS)-OH substrate addition measured after 2 hrs by FRET based assay (reference value: 100%); in short: as §1
[5] = molecular target: Signal peptidase I (Escherichia coli K-12) (UniProt P00803); experiment: Inhibition of Escherichia coli type 1 signal peptidase lepB assessed as residual activity at 10 uM preincubated for 10 mins followed by Dabcyl-VGGTATAYGAFSRPGLE-(EDANS)-OH substrate addition measured after 2 hrs by FRET based assay (reference value: 100%); in short: as §1
Pseudomonas aeruginosa [6] = experiment: Antibacterial activity against Pseudomonas aeruginosa PAO1 after 16 to 20 hrs by broth microdilution method; format: functional; in short: as §2
Klebsiella pneumoniae = experiment: Antibacterial activity against Klebsiella pneumoniae ATCC 13883 after 16 to 20 hrs by broth microdilution method; format: functional; in short: as §2
[7] = Hemolytic activity in human RBC at 100 uM after 45 mins by spectrophotometric method relative to control; format: ADME, cell-based, Erythrocyte; conditions: red blood cells (erythrocytes), read-out: Activity
In short: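 Heparinized human blood; red cells washed three times in Tyrode buffer pH 7.4. Compound at 100 µM final with 1% DMSO and 50% RBC, shaken (250 rpm) 45 min at 37 °C. Cells pelleted (1000 × g, 10 min); supernatant haemoglobin at 540 nm. Percent lysis relative to buffer-only and 2% Triton X-100 controls.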

[8] = molecular target: Signal peptidase I (Escherichia coli K-12) (UniProt P00803); experiment: Inhibition of Escherichia coli type 1 signal peptidase lepB assessed as residual activity at 0.0024 uM preincubated for 10 mins followed by Dabcyl-VGGTATAYGAFSRPGLE-(EDANS)-OH substrate addition measured after 2 hrs by FRET based assay (reference value: 100%); in short: as §1
[9] = molecular target: Signal peptidase I (Escherichia coli K-12) (UniProt P00803); experiment: Inhibition of Escherichia coli type 1 signal peptidase lepB assessed as residual activity at 0.0049 uM preincubated for 10 mins followed by Dabcyl-VGGTATAYGAFSRPGLE-(EDANS)-OH substrate addition measured after 2 hrs by FRET based assay (reference value: 100%); in short: as §1
[10] = molecular target: Signal peptidase I (Escherichia coli K-12) (UniProt P00803); experiment: Inhibition of Escherichia coli type 1 signal peptidase lepB assessed as residual activity at 0.0391 uM preincubated for 10 mins followed by Dabcyl-VGGTATAYGAFSRPGLE-(EDANS)-OH substrate addition measured after 2 hrs by FRET based assay (reference value: 100%); in short: as §1
[11] = molecular target: Signal peptidase I (Escherichia coli K-12) (UniProt P00803); experiment: Inhibition of Escherichia coli type 1 signal peptidase lepB assessed as residual activity at 0.0006 uM preincubated for 10 mins followed by Dabcyl-VGGTATAYGAFSRPGLE-(EDANS)-OH substrate addition measured after 2 hrs by FRET based assay (reference value: 100%); in short: as §1
[12] = molecular target: Signal peptidase I (Escherichia coli K-12) (UniProt P00803); experiment: Inhibition of Escherichia coli type 1 signal peptidase lepB assessed as residual activity at 0.0781 uM preincubated for 10 mins followed by Dabcyl-VGGTATAYGAFSRPGLE-(EDANS)-OH substrate addition measured after 2 hrs by FRET based assay (reference value: 100%); in short: as §1
[13] = molecular target: Signal peptidase I (Escherichia coli K-12) (UniProt P00803); experiment: Inhibition of Escherichia coli type 1 signal peptidase lepB assessed as residual activity at 1.25 uM preincubated for 10 mins followed by Dabcyl-VGGTATAYGAFSRPGLE-(EDANS)-OH substrate addition measured after 2 hrs by FRET based assay (reference value: 100%); in short: as §1
[14] = molecular target: Signal peptidase I (Escherichia coli K-12) (UniProt P00803); experiment: Inhibition of Escherichia coli type 1 signal peptidase lepB assessed as residual activity at 0.0012 uM preincubated for 10 mins followed by Dabcyl-VGGTATAYGAFSRPGLE-(EDANS)-OH substrate addition measured after 2 hrs by FRET based assay (reference value: 100%); in short: as §1
[15] = molecular target: Signal peptidase I (Escherichia coli K-12) (UniProt P00803); experiment: Inhibition of Escherichia coli type 1 signal peptidase lepB assessed as residual activity at 0.625 uM preincubated for 10 mins followed by Dabcyl-VGGTATAYGAFSRPGLE-(EDANS)-OH substrate addition measured after 2 hrs by FRET based assay (reference value: 100%); in short: as §1
Pseudomonas aeruginosa [16] = experiment: Antibacterial activity against efflux defective Pseudomonas aeruginosa PAO750 after 16 to 20 hrs by broth microdilution method; format: functional; in short: as §2
Escherichia coli [17] = experiment: Antibacterial activity against Escherichia coli D22 CGSG 5163 harboring Ips mutant after 16 to 20 hrs by broth microdilution method; format: functional
In short: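 Broth microdilution in cation-adjusted Mueller-Hinton II broth, following EUCAST and CLSI guidelines. Two-fold series at final concentrations 64 down to 0.25 µg/mL, with medium-only and growth controls. Inoculum from fresh colonies (18-24 h, 35 °C ± 2 °C) adjusted to 0.5 McFarland, final ≈5 × 10^5 CFU/mL. Plates incubated unshaken 16-20 h at 35 °C ± 2 °C. MIC read visually as complete inhibition of growth.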

Acinetobacter baumannii = experiment: Antibacterial activity against Acinetobacter baumannii ATCC 19606 after 16 to 20 hrs by broth microdilution method; format: functional; conditions: ATCC 19606 = CIP 70.34 = JCM 6841; in short: as §2
Signal peptidase I = Signal peptidase I (Escherichia coli K-12, UniProt P00803); experiment: Inhibition of Escherichia coli type 1 signal peptidase lepB preincubated for 10 mins followed by Dabcyl-VGGTATAYGAFSRPGLE-(EDANS)-OH substrate addition measured after 2 hrs by FRET based assay; in short: as §1
Escherichia coli [18] = experiment: Antibacterial activity against tolC deficient Escherichia coli CH3130 after 16 to 20 hrs by broth microdilution method; format: functional; in short: as §2
[19] = molecular target: Signal peptidase I (Escherichia coli K-12) (UniProt P00803); experiment: Inhibition of Escherichia coli type 1 signal peptidase lepB assessed as residual activity at 0.0195 uM preincubated for 10 mins followed by Dabcyl-VGGTATAYGAFSRPGLE-(EDANS)-OH substrate addition measured after 2 hrs by FRET based assay (reference value: 100%); in short: as §1
[20] = molecular target: Signal peptidase I (Escherichia coli K-12) (UniProt P00803); experiment: Inhibition of Escherichia coli type 1 signal peptidase lepB assessed as residual activity at 0.1563 uM preincubated for 10 mins followed by Dabcyl-VGGTATAYGAFSRPGLE-(EDANS)-OH substrate addition measured after 2 hrs by FRET based assay (reference value: 100%); in short: as §1
[21] = molecular target: Signal peptidase I (Escherichia coli K-12) (UniProt P00803); experiment: Inhibition of Escherichia coli type 1 signal peptidase lepB assessed as residual activity at 0.3125 uM preincubated for 10 mins followed by Dabcyl-VGGTATAYGAFSRPGLE-(EDANS)-OH substrate addition measured after 2 hrs by FRET based assay (reference value: 100%); in short: as §1
Staphylococcus aureus = experiment: Antibacterial activity against Staphylococcus aureus ATCC 29213 after 16 to 20 hrs by broth microdilution method; format: functional; in short: as §2

Chain of Signal peptidase I (Escherichia coli K-12) (P00803 whole entry): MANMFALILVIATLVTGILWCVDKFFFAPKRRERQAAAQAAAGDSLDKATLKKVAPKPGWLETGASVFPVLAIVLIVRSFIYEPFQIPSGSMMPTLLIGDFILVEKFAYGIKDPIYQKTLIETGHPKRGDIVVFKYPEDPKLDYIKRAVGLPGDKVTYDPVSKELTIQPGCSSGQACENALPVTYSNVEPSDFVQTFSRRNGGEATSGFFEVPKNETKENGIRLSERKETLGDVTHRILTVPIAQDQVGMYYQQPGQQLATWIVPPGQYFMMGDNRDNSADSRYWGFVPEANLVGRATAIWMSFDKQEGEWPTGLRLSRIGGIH
Chain of Signal peptidase I (P00803 whole entry): as above

Compound	Activity [1] [%]	IC50 (HepG2) [µM]	Activity [2] [%]	MIC (Escherichia coli [3]) [µg/mL]	Activity [4] [%]	Activity [5] [%]	MIC (Pseudomonas aeruginosa [6]) [µg/mL]	MIC (Klebsiella pneumoniae) [µg/mL]	hemolysis at 0.75 h, 100 µM [7] [%]	Activity [8] [%]	Activity [9] [%]	Activity [10] [%]	Activity [11] [%]	Activity [12] [%]	Activity [13] [%]	Activity [14] [%]	Activity [15] [%]	MIC (Pseudomonas aeruginosa [16]) [µg/mL]	MIC (Escherichia coli [17]) [µg/mL]	MIC (Acinetobacter baumannii) [µg/mL]	other results
CCCCCCc1ccc(-c2ccc(C(=O)N[C@@H](CCCN)C(=O)N[C@H](C(=O)N[C@@H](C)C(=O)N[C@H]3Cc4cn(nn4)CCO[C@@H]4C[C@@H]5OB(O[C@@H]5C4)[C@H](C)NC3=O)[C@@H](C)O)cc2)cc1	4	8	94.3	16 (≈ 18.1 µM)	27.1	-2.5	64 (≈ 72.2 µM)	8 (≈ 9.03 µM)	10.6	90.6	91	77.8	95.3	65.2	42.2	90.7	27.1	32 (≈ 36.1 µM)	4 (≈ 4.52 µM)	8 (≈ 9.03 µM)	IC50 (Signal peptidase I): 175 nM; MIC (Escherichia coli [18]): 4 µg/mL (≈ 4.52 µM); Activity [19]: 84.3%; Activity [20]: 57.6%; Activity [21]: 39.1%; MIC (Staphylococcus aureus): 2 µg/mL (≈ 2.26 µM)
CCCCCCc1ccc(-c2ccc(C(=O)N[C@@H](CCCN)C(=O)N[C@H](C(=O)N[C@@H](C)C(=O)N[C@@H](CC(N)=O)C(=O)N[C@@H](C)B(O)O)[C@@H](C)O)cc2)cc1 ({Benzoyl(4-(4-hexylphenyl))}-[Orn]TAN-boroAla)	6.7	10.1	89.3	8 (≈ 10.6 µM)	8.8	5.8	64 (≈ 84.9 µM)	2 (≈ 2.65 µM)	4.8	87	93.9	57.5	95.9	25.7	15.6	97.7	20.6	16 (≈ 21.2 µM)	0.5 (≈ 0.663 µM)	4 (≈ 5.31 µM)	IC50 (Signal peptidase I): 52 nM; MIC (Escherichia coli [18]): 1 µg/mL (≈ 1.33 µM); Activity [19]: 84.8%; Activity [20]: 19.2%; Activity [21]: 20.3%; MIC (Staphylococcus aureus): 0.025 µg/mL (≈ 0.0332 µM)
